Activity calls are given as the source filed them. The calls are words filed in the database; no cut-off is given here. Where only a bound is given, the exact number is not on record here.

Data set [1] deals with Leishmania donovani. The experiment in a line: Antileishmanial activity against Leishmania donovani MHOM/IN/80/Dd8 promastigotes assessed as reduction in promastigotes viability incubated for 24 hrs by resazurin-based alamar blue dye assay. Conditions: MHOM/IN/80/Dd8, 24 h. The data set is classed as functional, organism-based. The gist of the method: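 L. donovani DD8 promastigotes, exponential phase, in M199 with 10% heat-inactivated FBS at 24 ± 1 °C, 5×10^6 cells per well. Exposed 24 h to 100, 50, 25, 12.5 and 6.25 μM (1 mM DMSO stocks). Viability read with resazurin (Alamar Blue, 20 μg ml^-1 final), excitation 550 nm and emission 590 nm. Amphotericin B standard. IC50 from curve fit; mean ± SD of three independent experiments.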
Background: Alamar Blue is a resazurin reagent that responds to reducing activity.

Data set [2] relates to J774.A1. The experiment in a line: Cytotoxicity against mouse J774.A1 cells assessed as reduction in viability at 50 uM incubated for 20 hrs by MTT assay. Conditions: j774.a1, 20 h. The data set is classed as toxicity, cell-based. In a few lines: (§1)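 J774A.1 murine macrophages in DMEM, 2×10^4 cells per well, adhered overnight. Treated in triplicate at 100, 50, 30, 20 and 10 μM with 0.1% final DMSO (DMSO negative control, amphotericin B positive control) for 20 h. MTT (2.5 mg ml^-1 in PBS) added for 4 h at 37 °C, formazan dissolved in DMSO, OD 570 nm. CC50 from curve fit; mean ± SD of three independent experiments.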
On the technique in general: Tetrazolium dyes change colour on reduction, which living cells bring about.

The test system of data set [3] is J774.A1. The data set is described as follows: Cytotoxicity against mouse J774.A1 cells assessed as reduction in viability at 30 uM incubated for 20 hrs by MTT assay. The data set is classed as toxicity, cell-based. Conditions: j774.a1, 20 h. The gist of the method: as §1
Data set [4] has as its system J774.A1. The data set is described as follows: Cytotoxicity against mouse J774.A1 cells assessed as reduction in viability at 20 uM incubated for 20 hrs by MTT assay. The data set is classed as toxicity, cell-based. Conditions: j774.a1, 20 h. In a few lines:
as §1

Data set [5] concerns J774.A1. The data set is described as follows: Cytotoxicity against mouse J774.A1 cells assessed as reduction in viability at 10 uM incubated for 20 hrs by MTT assay. The settings on record: j774.a1, 20 h. The data set is classed as toxicity, cell-based. In a few lines: as §1
A short description of data set [6]: Cytotoxicity against mouse J774.A1 cells assessed as reduction in viability incubated for 20 hrs by MTT assay. Format: toxicity, cell-based. The gist of the method:
as §1

Data set [7] concerns Leishmania donovani. The experiment in a line: Inhibition of recombinant Leishmania donovani DNA topoisomerase IB mediated relaxation activity expressed in Escherichia coli BL21 (DE3) cells using supercoiled pHOT1 DNA as substrate at 500 uM incubated for 25 mins by EtBr staining based agarose gel electrophoresis analysis. The gist of the method: (§2)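 His-tagged LdTopILS expressed from pET16b plasmids in E. coli BL21(DE3) (0.5 mM IPTG, 22 °C, 12 h) and Ni-NTA purified. Enzyme mixed with supercoiled pHOT1 at 3:1 molar ratio in 25 mM Tris-Cl pH 7.5, 5% glycerol, 50 mM KCl, 0.5 mM DTT, 10 mM MgCl2, 30 μg ml^-1 BSA for 25 min at 37 °C. Controls: CPT 60 μM and DMSO 4% v/v. Products run on 1% agarose, EtBr stained, relaxed vs supercoiled quantified.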

Data set [8] concerns Leishmania donovani. The experiment in a line: Inhibition of recombinant Leishmania donovani DNA topoisomerase IB mediated relaxation activity expressed in Escherichia coli BL21 (DE3) cells using supercoiled pHOT1 DNA as substrate at 500 uM incubated for 25 mins by EtBr staining based agarose gel electrophoresis analysis relative to control. In a few lines:
as §2

Data set [9] deals with Leishmania donovani. The data set is described as follows: Inhibition of recombinant Leishmania donovani DNA topoisomerase IB mediated relaxation activity expressed in Escherichia coli BL21 (DE3) cells using supercoiled pHOT1 DNA as substrate at 400 uM incubated for 25 mins by EtBr staining based agarose gel electrophoresis analysis relative to control. The gist of the method:
as §2

Data set [10] concerns Leishmania donovani. The experiment in a line: Inhibition of recombinant Leishmania donovani DNA topoisomerase IB mediated relaxation activity expressed in Escherichia coli BL21 (DE3) cells using supercoiled pHOT1 DNA as substrate at 60 uM incubated for 25 mins by EtBr staining based agarose gel electrophoresis analysis. The gist of the method:
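LdTopILS was co-expressed from pET16bLdTOP1L and pET16bLdTOP1S in E. coli BL21(DE3), induced with 0.5 mM IPTG at OD600 0.6 for 12 h at 22 °C, and Ni-NTA purified. Enzyme and supercoiled pHOT1 (3:1 molar) ran 25 min at 37 °C in 25 mM Tris-Cl pH 7.5, 5% glycerol, 50 mM KCl, 0.5 mM DTT, 10 mM MgCl2, 30 µg/ml BSA. DMSO 4% v/v was the solvent control. Relaxed versus supercoiled bands were quantified on 1% agarose with EtBr.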

A word on the IC50: it is the concentration that inhibits the measured activity by half. Take `Clc1ccc(C(c2c[nH]c3cc(Cl)ccc23)c2c[nH]c3cc(Cl)ccc23)cc1`: the IC50 in data set [1] was 53.2 µM.

For `Cc1ccc(C(c2c[nH]c3ccccc23)c2c[nH]c3ccccc23)cc1`, the IC50 in data set [1] was 54.3 µM.

Broadly, the CC50 is the concentration at which the toxic effect on the cells reaches its halfway point. For orientation: inhibition means the share of the control response that was lost under treatment. Take `Fc1ccc(C(c2c[nH]c3ccc(Br)cc23)c2c[nH]c3ccc(Br)cc23)cc1`: in data set [1], the IC50 amounted to 34.8 µM. The Activity in data set [2] stood at 21.73%; in data set [3] it was 30.34%; in [4], 34.28%; in data set [5], 39.59%. Moreover, in [6], the CC50 at 20 h was 4.45 µM. In [7], the inhibition result is “inactive”.

For the compound `OC[C@H]1O[C@@H](n2cc(C(c3ccc(F)cc3)c3cn([C@@H]4O[C@H](CO)[C@@H](O)[C@@H](O)[C@H]4O)c4ccc(Br)cc34)c3cc(Br)ccc32)[C@H](O)[C@H](O)[C@@H]1O` (some centres undefined), the IC50 in [1] is 27.9 µM. Also, the Activity in [2] came out at 69.77%; in data set [3], 70.11%; in data set [4] it was 81.05%; in data set [5] it was 96.25%. In [6], the CC50 at 20 h came out at 89.2 µM. Besides, the inhibition in data set [8] and in data set [9] was 100% throughout.

As to `COc1ccc(C(c2c[nH]c3ccc(Br)cc23)c2c[nH]c3ccc(Br)cc23)cc1`, in [1], the IC50 is greater than 100 µM.

With `Clc1ccc(C(c2c[nH]c3ccccc23)c2c[nH]c3ccccc23)cc1`, the IC50 in data set [1] was found to be 57.1 µM.

As for `CSc1ccc(C(c2c[nH]c3ccccc23)c2c[nH]c3ccccc23)cc1`, in [1], the IC50 was greater than 100 µM.

As to `Fc1ccc(C(c2c[nH]c3ccccc23)c2c[nH]c3ccccc23)cc1`, the IC50 in [1] was 36.2 µM. Further, the Activity is on record as 15.89% in [2], 19.81% in [3], 20.05% in data set [4] and 26.23% in data set [5]. In addition, the CC50 at 20 h in data set [6] worked out at 5.71 µM. The inhibition result in data set [7] is “inactive”.

`CC[C@@]1(O)C(=O)OCc2c1cc1n(c2=O)Cc2cc3ccccc3nc2-1`: the inhibition entry in data set [10] was “Active”.

Take `C[C@@H]1[C@H](O)[C@@H](C)/C=C/C=C/C=C/C=C/C=C/C=C/C=C/[C@H](O[C@@H]2O[C@H](C)[C@@H](O)[C@H](N)[C@@H]2O)C[C@@H]2O[C@](O)(C[C@@H](O)C[C@@H](O)[C@H](O)CC[C@@H](O)C[C@@H](O)CC(=O)O[C@H]1C)C[C@H](O)[C@H]2C(=O)O` [AMPHOTERICIN B]: the IC50 in data set [1] stood at 0.4 µM.

For `Clc1ccc2c(C(c3ccc(Br)cc3)c3c[nH]c4cc(Cl)ccc34)c[nH]c2c1`, the IC50 in data set [1] is 74.3 µM.

As for `OC[C@H]1O[C@@H](n2ccc3cc(Br)ccc32)[C@H](O)[C@@H](O)[C@@H]1O`, the inhibition in data set [8] is greater than 90%.

For `Cc1ccc(C(c2c[nH]c3ccc(Br)cc23)c2c[nH]c3ccc(Br)cc23)cc1`, the IC50 in [1] stood at 59.2 µM.

As to `O=[N+]([O-])c1ccc(C(c2c[nH]c3ccc(Br)cc23)c2c[nH]c3ccc(Br)cc23)cc1`, the IC50 in data set [1] was 48.5 µM.

Turning to `Clc1ccc(C(c2c[nH]c3ccc(Br)cc23)c2c[nH]c3ccc(Br)cc23)cc1`, in data set [1], the IC50 stood at 41.8 µM. Further, in data set [7], the inhibition result was “inactive”.

Regarding `CSc1ccc(C(c2c[nH]c3ccc(Br)cc23)c2c[nH]c3ccc(Br)cc23)cc1`, the IC50 in data set [1] was greater than 100 µM.

As for `O=[N+]([O-])c1ccc(C(c2c[nH]c3cc(Cl)ccc23)c2c[nH]c3cc(Cl)ccc23)cc1`, in data set [1], the IC50 is 48.4 µM.

As for `CC(=O)OC[C@H]1O[C@@H](n2cc(C(c3ccc(F)cc3)c3cn([C@@H]4O[C@H](COC(C)=O)[C@@H](OC(C)=O)[C@H](OC(C)=O)[C@H]4OC(C)=O)c4ccc(Br)cc34)c3cc(Br)ccc32)[C@H](OC(C)=O)[C@@H](OC(C)=O)[C@@H]1OC(C)=O`, the IC50 in data set [1] was 29.1 µM. Also, the inhibition in data set [8] and in [9] was 100% throughout.

With `COc1ccc(C(c2c[nH]c3ccccc23)c2c[nH]c3ccccc23)cc1`, the IC50 in data set [1] stood at 54.9 µM.

`Fc1ccc2[nH]cc(C(c3ccc(Cl)cc3)c3c[nH]c4ccc(F)cc34)c2c1`: the IC50 in data set [1] was 31.4 µM. In addition, the Activity is 26.14% in data set [2], 32.04% in data set [3], 33.53% in data set [4] and 40.15% in [5]. For the same compound, the CC50 at 20 h in data set [6] is 4.51 µM. The inhibition entry in data set [7] is “inactive”.

In the case of `Fc1ccc(C(c2c[nH]c3cc(Cl)ccc23)c2c[nH]c3cc(Cl)ccc23)cc1`, the IC50 in data set [1] is greater than 100 µM.

Consider `O=[N+]([O-])c1ccc(C(c2c[nH]c3ccccc23)c2c[nH]c3ccccc23)cc1`, for which, in [1], the IC50 was greater than 100 µM.

`Brc1ccc(C(c2c[nH]c3ccc(Br)cc23)c2c[nH]c3ccc(Br)cc23)cc1`: the IC50 in [1] is greater than 100 µM.

As to `CC(=O)OC[C@H]1O[C@@H](n2ccc3cc(Br)ccc32)[C@H](OC(C)=O)[C@@H](OC(C)=O)[C@@H]1OC(C)=O`, the inhibition in data set [8] is greater than 90%.

Regarding `Brc1ccc(C(c2c[nH]c3ccccc23)c2c[nH]c3ccccc23)cc1`, the IC50 in data set [1] is 47 µM. Further, in [7], the inhibition entry was “inactive”.
